Source: ChEMBL document CHEMBL3102734, “Inhibition of LOX by flavonoids: a structure-activity relationship study” (Eur J Med Chem, 2014)
The source made the active and inactive calls. The calls are words filed in the database; no cut-off is given here.

Key:
[1] = biological target: T1, Polyunsaturated fatty acid 5-lipoxygenase (Homo sapiens) (UniProt P09917); assay: Inhibition of 5-LOX-mediated LTB4 production in human neutrophils using arachidonic acid as substrate at 0.15 to 40 uM preincubated for 10 mins followed by substrate addition measured after 8 mins by enzyme immunoassay relative to control
T1 sequence (whole entry): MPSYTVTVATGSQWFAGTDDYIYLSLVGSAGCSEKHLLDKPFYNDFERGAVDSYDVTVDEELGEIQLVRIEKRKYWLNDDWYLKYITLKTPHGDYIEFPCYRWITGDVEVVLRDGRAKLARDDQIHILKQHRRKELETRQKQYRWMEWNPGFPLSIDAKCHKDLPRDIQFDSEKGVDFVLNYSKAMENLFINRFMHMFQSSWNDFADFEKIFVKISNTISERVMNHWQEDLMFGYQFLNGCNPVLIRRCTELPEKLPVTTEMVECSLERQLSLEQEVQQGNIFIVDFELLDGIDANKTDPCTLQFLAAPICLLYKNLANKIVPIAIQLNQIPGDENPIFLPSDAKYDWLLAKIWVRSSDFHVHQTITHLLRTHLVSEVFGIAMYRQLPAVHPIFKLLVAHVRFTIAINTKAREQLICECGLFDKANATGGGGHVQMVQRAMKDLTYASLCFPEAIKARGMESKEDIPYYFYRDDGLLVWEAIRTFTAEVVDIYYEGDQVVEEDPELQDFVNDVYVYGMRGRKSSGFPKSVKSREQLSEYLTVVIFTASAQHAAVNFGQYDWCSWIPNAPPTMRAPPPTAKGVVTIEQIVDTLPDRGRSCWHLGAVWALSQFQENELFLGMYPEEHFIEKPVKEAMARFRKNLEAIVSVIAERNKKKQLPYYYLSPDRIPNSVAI
Method in brief: (§1)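 Isolated human neutrophils held in HBSS on ice; viability checked by trypan blue. Cells at 3.5×10^6 cells/mL equilibrated 10 min at 37 °C. Flavonoids (0.15–40 μM) pre-incubated 10 min, then A23187 (5 μM) plus arachidonic acid (10 μg/mL) added for 8 min. Stopped with cold methanol and centrifuged 13,000 g, 1 min, 4 °C. LTB4 measured by EIA and expressed as % inhibition of control. NDGA (1 μM) positive control. At least three experiments.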

[2] = biological target: T1, Polyunsaturated fatty acid 5-lipoxygenase (Homo sapiens); assay: Inhibition of 5-LOX-mediated LTB4 production in human neutrophils using arachidonic acid as substrate at 40 uM preincubated for 10 mins followed by substrate addition measured after 8 mins by enzyme immunoassay relative to control; method in brief: as §1
[3] = biological target: T2, Seed linoleate 13S-lipoxygenase-1 (Glycine max) (UniProt P08170); assay: Binding affinity to soybean LOX-1 at 1248 uM by STD-[1H] NMR spectroscopic analysis
T2 sequence (whole entry): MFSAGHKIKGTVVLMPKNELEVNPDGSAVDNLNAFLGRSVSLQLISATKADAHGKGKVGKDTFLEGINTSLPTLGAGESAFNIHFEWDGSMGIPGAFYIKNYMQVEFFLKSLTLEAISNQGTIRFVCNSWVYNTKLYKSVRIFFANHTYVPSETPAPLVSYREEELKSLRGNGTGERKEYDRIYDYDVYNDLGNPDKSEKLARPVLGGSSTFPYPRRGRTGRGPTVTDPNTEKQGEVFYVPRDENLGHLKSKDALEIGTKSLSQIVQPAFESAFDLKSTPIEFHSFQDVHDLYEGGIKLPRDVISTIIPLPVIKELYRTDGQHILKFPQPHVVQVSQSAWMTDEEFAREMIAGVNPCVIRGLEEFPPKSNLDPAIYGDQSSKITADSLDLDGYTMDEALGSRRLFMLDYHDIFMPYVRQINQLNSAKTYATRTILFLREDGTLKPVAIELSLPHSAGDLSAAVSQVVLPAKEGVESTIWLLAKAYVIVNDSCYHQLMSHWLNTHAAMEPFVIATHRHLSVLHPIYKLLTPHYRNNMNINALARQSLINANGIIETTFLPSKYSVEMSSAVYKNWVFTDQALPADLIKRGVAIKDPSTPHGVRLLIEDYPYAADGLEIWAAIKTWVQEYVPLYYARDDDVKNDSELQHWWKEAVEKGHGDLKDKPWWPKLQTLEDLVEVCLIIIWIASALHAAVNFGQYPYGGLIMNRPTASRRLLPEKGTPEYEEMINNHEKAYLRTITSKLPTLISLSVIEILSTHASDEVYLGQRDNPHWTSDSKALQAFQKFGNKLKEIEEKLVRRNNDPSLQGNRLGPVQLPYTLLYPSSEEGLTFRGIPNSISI
Method in brief: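 STD-1H NMR at 37 °C, 600 MHz, cryoprobe. Lyophilized soybean LOX-1 in Tris buffer (20 mM Tris, 7 mM (NH4)2SO4, 3.5 mM MgCl2, 0.3 mM DTT in D2O, pH 9.0). Ligand added from a 16.6 mM DMSO-d6 stock. Final concentrations: LOX 4 μM, ligand 1248 μM, ratio 300:1. On-resonance saturation at 1.0 ppm; off-resonance reference at 20000 Hz.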

[4] = biological target: T3, Polyunsaturated fatty acid 5-lipoxygenase (Homo sapiens, UniProt P09917); assay: Inhibition of 5-LOX-mediated LTB4 production in human neutrophils using arachidonic acid as substrate preincubated for 10 mins followed by substrate addition measured after 8 mins by enzyme immunoassay
T3 sequence (P09917 whole entry): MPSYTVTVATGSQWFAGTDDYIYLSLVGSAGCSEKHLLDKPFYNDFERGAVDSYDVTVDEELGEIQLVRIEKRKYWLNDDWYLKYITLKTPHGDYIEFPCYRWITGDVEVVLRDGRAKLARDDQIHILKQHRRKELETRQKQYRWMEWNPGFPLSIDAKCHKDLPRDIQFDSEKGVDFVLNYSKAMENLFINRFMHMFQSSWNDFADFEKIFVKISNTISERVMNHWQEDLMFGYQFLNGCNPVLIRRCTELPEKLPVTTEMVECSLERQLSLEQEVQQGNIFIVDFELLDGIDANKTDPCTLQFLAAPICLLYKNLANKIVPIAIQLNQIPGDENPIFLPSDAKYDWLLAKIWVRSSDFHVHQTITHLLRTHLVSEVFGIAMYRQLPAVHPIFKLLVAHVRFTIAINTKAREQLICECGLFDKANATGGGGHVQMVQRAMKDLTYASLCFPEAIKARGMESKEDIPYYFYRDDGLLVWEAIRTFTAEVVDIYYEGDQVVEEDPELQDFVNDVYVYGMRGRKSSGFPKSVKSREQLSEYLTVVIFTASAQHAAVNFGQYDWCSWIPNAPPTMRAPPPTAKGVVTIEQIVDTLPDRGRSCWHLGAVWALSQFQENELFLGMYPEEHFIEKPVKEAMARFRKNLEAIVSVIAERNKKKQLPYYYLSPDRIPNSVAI
Method in brief: as §1, with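 “blue.” for “blue. Cells at 3.5×10^6 cells/mL equilibrated 10 min at 37 °C.”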

Row | SMILES | inhibition [2] | other results
1 | O=c1cc(-c2ccccc2)oc2cccc(O)c12 | – | inhibition [1]: inactive
2 | O=C1c2c(O)cc(O)cc2O[C@H](c2ccc(O)c(O)c2)[C@H]1O | 19.9% | –
3 | O=c1cc(-c2ccc(O)c(O)c2)oc2cc(O)ccc12 | – | Activity [3]: Active; IC50 [4]: 2 µM
4 | COc1ccc(-c2cc(=O)c3c(O)cc(O)cc3o2)cc1OC | < 50% | –
5 | O=c1cc(-c2cccc(O)c2)oc2cc(O)ccc12 | 51.4% | –
6 | O=c1cc(-c2ccc(O)cc2)oc2ccccc12 | 38.4% | –
